Measured values gathered from unrelated publications.
Medium: plasma

SMILES | test system | conditions | endpoint | result
CCOC(=O)[C@@]12C[C@@H]1[C@@H](n1ccc3c(NC)nc(C#Cc4ccc(Cl)s4)nc31)[C@H](O)[C@@H]2O | male Sprague-Dawley rat | oral, 1 mg/kg | Cmax | 9.97 ng/mL
C=CC(=O)N1CC2CC(n3nc(-c4ccc(C(=O)Nc5ccccn5)cc4)c4c(N)ncnc43)CC2C1 (centres unmarked) | male Wistar rat | oral, 30 mg/kg | Cmax | 1260 ng/mL
CN(C(=O)n1cnc(-c2ccc[n+]([O-])c2)c1)C1CCCCC1 | male cynomolgus monkey | oral, 0.3 mg/kg | half-life | 2.2 h
CCCC[C@@H]1NC(=O)[C@H](Cc2ccc(O)cc2)NC(=O)[C@@H]2CCCN2C(=O)[C@H](CC(=O)O)NC(=O)[C@H](C)NC(=O)[C@H](Cc2ccccc2)NC(=O)[C@@H]2CSCCC(=O)N3CN(CN(C3)C(=O)CCSC[C@@H](C(=O)N[C@@H](C)C(N)=O)NC1=O)C(=O)CCSC[C@H](NC(C)=O)C(=O)N[C@@H](CC(C)(C)C)C(=O)N1CCC[C@H]1C(=O)N[C@@H](CCC(=O)O)C(=O)N[C@H](CCCCNC(=O)CCc1cn(CCOCCOCCOCCOCCOCCC(=O)N[C@H]3CSCCC(=O)N4CN5CN(C4)C(=O)CCSC[C@H](NC(=O)[C@@H](CC(=O)O)NC(=O)[C@H](Cc4cccc6ccccc46)NC(=O)[C@@H]4CCCN4C3=O)C(=O)N[C@@H](CCSC)C(=O)N[C@@H](CCCCNC(=N)N)C(=O)N[C@@H](CC(=O)O)C(=O)N[C@@H](Cc3c[nH]c4ccccc34)C(=O)N[C@@H](CO)C(=O)N[C@@H]([C@@H](C)O)C(=O)N3CCC[C@H]3C(=O)N3C[C@H](O)C[C@H]3C(=O)N[C@@H](Cc3c[nH]c4ccccc34)C(=O)N[C@H](C(N)=O)CSCCC5=O)nn1)C(=O)N1CCC[C@H]1C(=O)N[C@@H](Cc1ccc(O)cc1)C(=O)N2 | cynomolgus monkey | intravenous, 1 mg/kg, infusion | half-life | 0.5 h
CCc1cc(C(=O)NC)c2nccc(N3CCc4c(cc(Cn5ccnc5)cc4-c4cn(C)nc4C(F)(F)F)C3=O)c2c1 | male Sprague-Dawley rat | oral, 50 mg/kg | Cmax | 18400 ng/mL
COc1cc2c3c(n(CCCN4CCOCC4)c(=O)c2cc1OC)-c1cc2c(cc1C3=O)OCO2 | male Fischer 344 rat | intravenous, 12 mg/m², single dose | Cmax | 406 ng/mL
CCN(CC)C(=O)[C@@]1(c2ccccc2)C[C@H]1CN | male cynomolgus monkey | oral, 30 mg/kg | half-life | 6.3 h
CC(C)(O)c1cn(-c2ccc(-c3cc(F)c(CO)c(S(C)(=O)=O)c3)cc2F)c(C(C)(C)c2c(Cl)cccc2Cl)n1 | male cynomolgus monkey | intravenous, 1 mg/kg, single dose | half-life | 10 to 12 h
